Data reported in ChEMBL document CHEMBL3046721, “3-(Arylthiomethyl)isoxazole-4,5-dicarboxamides: chemoselective nucleophilic chemistry and insecticidal activity” (2009).
Activity calls are given as the source filed them. Unless noted, the calls are words filed in the database; no cut-off is given here.

Tests used:
Aedes aegypti = assay: Insecticidal activity against larvae of Aedes aegypti assessed as mortality after 3 days by high-throughput screening assay; type: functional, organism-based
How it was run: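 One-day-old larvae placed in 96-well plates pre-treated with 6 μg/well, applied in 15 μl DMSO-acetone-water (1:1:8) and dried. Plates lidded, held at room temperature, mortality graded 3 days post-treatment. Six replicates per treatment.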

Spodoptera exigua [1] = assay: Insecticidal activity against second-instar larval stage of Spodoptera exigua fed with artificial diet containing compound assessed as mortality at 50 ug/cm2 after 5 days by diet-based secondary assay; type: functional; conditions: 120 h
How it was run: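 Second-instar larvae on 128-well trays with 1 mL diet dosed at 50 μg/cm2, eight wells per treatment under clear plastic. Percent mortality averaged over the eight wells, scored 5 days after assay start; tested only on primary-screen hits (>67% mortality).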

Helicoverpa zea = assay: Insecticidal activity against second-instar larval stage of Helicoverpa zea (corn earworm) fed with artificial diet containing compound assessed as mortality after 5 days by diet-based secondary assay; type: functional, organism-based
How it was run: (§1)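 Follow-up for primary-screen hits (>67% mortality): 128-well diet trays, 1 mL diet containing selected dosages, second-instar larvae. Wells covered with clear plastic, eight wells per treatment, percent mortality averaged over eight wells at 5 days. Approximate LC50 estimated by probit analysis.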

Spodoptera exigua [2] = assay: Insecticidal activity against second-instar larval stage of Spodoptera exigua fed with artificial diet containing compound assessed as mortality after 5 days by diet-based secondary assay; type: functional; how it was run: as §1
Spodoptera exigua [3] = assay: Insecticidal activity against larvae of Spodoptera exigua fed with artificial diet containing compound assessed as mortality after 6 days by high-throughput screening assay; type: functional; parameters: concentration or dose not given beside the values
How it was run: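 Artificial diet (100 μl/well, 96-well) pretreated with 12 μg compound in 30 μl DMSO-acetone-water (2:1:7), dried several hours, then seeded with eggs. Plates covered, kept in dark at 29°C, mortality recorded 6 days post-treatment. Six replicates per treatment.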

Row | SMILES | mortality (Aedes aegypti) | mortality at 50 µg/cm2 (Spodoptera exigua [1]) [%] | mortality (Helicoverpa zea) | LC50 (Spodoptera exigua [2]) [microg/cm2] | mortality (Spodoptera exigua [3]) [%]
1 | COCCNC(=O)c1onc(CS(=O)(=O)c2ccccc2)c1C(=O)NCCOC | inactive | 75 | inactive | 19 | 83
2 | CCCCNC(=O)c1onc(CS(=O)(=O)c2ccccc2)c1C(=O)NCCCC | inactive | 75 | inactive | 30 | 100
3 | CC[C@H]1CCC[C@H](O[C@H]2CC[C@H](N(C)C)[C@@H](C)O2)[C@@H](C)C(=O)C2=C[C@@H]3[C@@H](C=C(C)[C@@H]4C[C@@H](O[C@@H]5O[C@@H](C)[C@H](OC)[C@@H](OC)[C@H]5OC)C[C@@H]34)[C@@H]2CC(=O)O1.CC[C@H]1CCC[C@H](O[C@H]2CC[C@H](N(C)C)[C@@H](C)O2)[C@@H](C)C(=O)C2=C[C@@H]3[C@@H](C=C[C@@H]4C[C@@H](O[C@@H]5O[C@@H](C)[C@H](OC)[C@@H](OC)[C@H]5OC)C[C@@H]34)[C@@H]2CC(=O)O1 | – | – | – | 0.06 | –
4 | CCCNC(=O)c1c(CS(=O)(=O)c2ccccc2)noc1C(=O)NCc1ccccc1 | inactive | 0 | inactive | – | 100
5 | C=CCNC(=O)c1onc(CS(=O)(=O)c2ccc(Cl)cc2)c1C(=O)NCC=C | inactive | 0 | inactive | – | 100
6 | Cc1cc(C)cc(SCc2noc(C(=O)NCc3ccccc3)c2C(=O)NCc2ccccc2)c1 | inactive | 0 | inactive | – | 83
7 | COCCNC(=O)c1onc(CSc2ccc(Cl)cc2)c1C(=O)NCCOC | inactive | 0 | inactive | – | 83
8 | CCCCNC(=O)c1c(CSc2ccccc2)noc1C(=O)NCc1ccccc1 | inactive | 0 | inactive | – | 100
9 | CCCNC(=O)c1c(CSc2ccc(Cl)cc2)noc1C(=O)NCc1ccccc1 | inactive | 0 | inactive | – | 100
10 | COCCNC(=O)c1c(CS(=O)(=O)c2ccc(Cl)cc2)noc1C(=O)NCc1ccccc1 | inactive | 0 | inactive | – | 100
11 | CCCCNC(=O)c1c(CSc2ccc(Cl)cc2)noc1C(=O)NCc1ccccc1 | inactive | 0 | inactive | – | 83
12 | CCCNC(=O)c1c(CSc2ccccc2)noc1C(=O)NCc1ccccc1 | inactive | 38 | inactive | – | 83
13 | C=CCNC(=O)c1onc(CS(=O)(=O)c2ccccc2)c1C(=O)NCC=C | inactive | 0 | inactive | – | 100
14 | CCCCNC(=O)c1onc(CS(=O)(=O)c2ccc(Cl)cc2)c1C(=O)NCCCC | inactive | 0 | inactive | – | 100
15 | CCCCNC(=O)c1c(CS(=O)(=O)c2ccc(Cl)cc2)noc1C(=O)NCc1ccccc1 | inactive | 0 | inactive | – | 83
16 | C=CCNC(=O)c1c(CS(=O)(=O)c2ccccc2)noc1C(=O)NCc1ccccc1 | inactive | 0 | inactive | – | 100
